DNMT1 block: blocks human DNA methyltransferase DNMT1 | P26358 | DNMT1 molecular beacon, Hinp1I cleavage, fluorescence | inhibition (reported as % activation of signal), % at 10 µM | 360,000 tested, 0.83% active | AID 588458
NSD2 HMT inh: blocks human histone methyltransferase NSD2 | 310,000 tested, 0.54% active | O96028 | NSD2 peptide methylation, AlphaScreen, 120 min | inhibition, % at 12.5 µM
NS3 helicase inh: blocks Hepatitis C virus NS3 helicase unwinding; inhibition, % at 10.9 µM; NS3 helicase DNA unwinding, Cy5 molecular beacon fluorescence; 290,000 tested, 0.56% active; AID 1800;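 active = inhibition above the mean of all tested compounds plus 3 SD, set per campaign, cut at about 35% in these data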;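 note: 0% = DMSO wells and 100% = thioflavine S control wells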
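Material: hepatitis C virus NS3 helicase domain fragment enzyme; measured by: Cy5 fluorescence, 0 and 60 min reads; control set: DMSO and thioflavine S; incubation: 60 min unwinding reaction at 25 °C after ATP addition; read-out basis: % inhibition from 60/0 min fluorescence ratio, DMSO 0%, thioflavine S 100%; repeats: singlicate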
Casp6 inh: blocks human caspase-6 cleavage activity; 350,000 tested, 0.53% active; inhibition, % at 12.5 µM; purified caspase-6, Z-VEID-R110 cleavage fluorescence; AID 686996;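 active = mean inhibition across replicates at least about 35%, with every replicate also reaching that limit, limit read from the data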;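 note: 0% = median of neutral control wells and 100% = no fluorescence left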
Starred values were filed as active, the others as inactive; . = no result shown; + = active, no number; ! = not confirmed by another sample. In the library only some 1.5% were active in any assay of this set; here they are far more common. Cut-off read from the data, not from the text of the source, unless noted: active = inhibition above about 50%; inactive = the rest.

SMILES | DNMT1 block | NSD2 HMT inh | NS3 helicase inh | Casp6 inh
Cc1ccc(NC(=O)CSc2nnc(Cc3csc(C)n3)o2)c(C)c1 | 0 | -1 | . | 62*
Oc1ccc(Cl)c2cccnc12 | 6 | 0 | . | -2
CC1(OC(=O)CCc2ccccc2)C(=O)C=C2C=C(c3ccc(C#N)cc3)N(C3CCCCC3)C=C2C1=O (stereo not drawn) | -4 | . | . | .
Cc1ccc(-n2nc(C)c3c2OC(N)=C(C#N)C3c2ccco2)cc1 (stereo not drawn) | -11 | 6 | 23 | .
CN(C)C(=O)CN1c2cccc3cccc(c23)S1(=O)=O | -2 | -6 | 3 | -1
CC(=O)NC1=C(N(C)C2CCS(=O)(=O)C2)C(=O)c2ccccc2C1=O (stereo not drawn) | -7 | 107* | -26 | 31
CCN1CCN(Cc2c(O)ccc3c2O/C(=C\C=C\c2ccccc2)C3=O)CC1 | -11 | . | 36* | -2
CCCCCCCCCCCCCCCCCCNc1ccn(C2OC(COP(=O)(O)OCC3OC(n4cc(F)c(=O)[nH]c4=O)CC3O)C(O)C2O)c(=O)n1 (stereo not drawn) | 80* | . | . | 17
CCCNC(=O)N(C)C[C@@H]1Oc2ncc(-c3ccccc3)cc2C(=O)N([C@@H](C)CO)C[C@@H]1C | . | . | . | -1
C[C@H](CO)N1C[C@H](C)[C@@H](CN(C)C(=O)Nc2cccc3ccccc23)Oc2c(NS(=O)(=O)c3cccs3)cccc2C1=O | . | . | . | 3
CC(=O)Nc1cc(-c2ccccc2N(C)C)cn2c(-c3cccc(C(F)(F)F)c3)cnc12 | 61* | 6 | . | 0
COCCCNC(=O)CN1C(=O)COc2ccc(S(=O)(=O)N3CCCCCC3)cc21 | 10 | -3 | 1 | 1
O=C(NCC(=O)N1CC=C(c2ccccc2)CC1)c1ccccc1Br | -1 | -3 | 9 | 80*
C[C@@H]1CN([C@H](C)CO)C(=O)c2cc(NC(=O)C3CCCCC3)ccc2O[C@@H](C)CCCCO[C@@H]1CN(C)S(=O)(=O)c1ccccc1 | . | . | . | 2
CCOc1ccc(S(=O)(=O)Nc2cc(NS(=O)(=O)c3ccc(OCC)cc3)cc(C(=O)O)c2)cc1 | 32 | 25 | . | 70*
O=C(NCc1ccco1)c1cccn2c(=O)c3cc4ccccc4cc3nc12 | . | . | -29 | .
Nc1ccc(C(=O)Nc2ccc3c(O)cc(S(=O)(=O)O)cc3c2)cc1 | 12 | 8 | . | 84*
COc1cccc(C=NNC(=O)C(C)SC(C)C(=O)NN=Cc2cccc(OC)c2)c1 (stereo not drawn) | 0 | -1 | . | 0
O=C1c2sc3nc4n(c(=O)c3c2CCC1Br)CCCCC4 (stereo not drawn) | -3 | + | 1 | .
CCC(=O)N1CCc2cc(Br)cc(S(=O)(=O)NCCCN(C)Cc3ccccc3)c21 | -2 | 14 | -5 | -25
OCCCNc1c2ccccc2nc2ccccc12 | 67* | -1 | 22 | -2
CC(=O)N1c2ccc(S(=O)(=O)N(C)CC(=O)NCc3ccc(C)cc3)cc2CC1C (stereo not drawn) | 1 | -9 | -5 | 72*
COCC(=O)OC1CCn2c1nc1c2C(=O)C(C)=C(NC(C)=O)C1=O (stereo not drawn) | 88* | . | . | 99*
O=C(O)CCCN1C(=O)/C(=C\c2ccc(-c3nc4ccccc4s3)o2)SC1=S | 85* | 14 | 12 | 43*
C[C@@H]1CN([C@@H](C)CO)C(=O)c2cc(-c3ccncc3)cnc2O[C@H]1CN(C)Cc1ccc(Oc2ccccc2)cc1 | . | . | . | -3
SMILES | DNMT1 block | NSD2 HMT inh | NS3 helicase inh | Casp6 inh
CC1(C)Cc2c(C#N)c(N)n(-c3ccccc3)c(=S)c2CO1 | -2 | 0 | -9 | 14
Cc1c2cc(O)c(=O)cc-2oc2cc(O)c(O)cc12 | 186* | . | 17 | 92*
O=C1C(Nc2ccccc2)=C(N2CCCCC2)C(=O)c2ccccc21 | 2 | 94* | 4 | .
CC(C)C#Cc1ccc([C@@H]2[C@@H](CO)N3C(=O)CN(C(=O)c4ccc5c(c4)OCO5)C[C@H]23)cc1 | . | . | . | 5
CCOC(=O)CC(=O)CSc1ccc2nnc(-c3cccc(F)c3)n2n1 | -1 | . | 27 | .
CC(CNC(=O)c1ccc(OC2CCN(Cc3ccccn3)CC2)cc1)c1ccccc1 (stereo not drawn) | 0 | 2 | -13 | 45*
NC(=S)N=Nc1c(O)cc(O)c2[nH]c(=O)ccc12 | 66* | . | . | 93*
CCOc1cc2c(cc1OC)C(c1cccc([N+](=O)[O-])c1)NCC2 (stereo not drawn) | 1 | -24 | 1 | 42*
Cc1ccn(CCNC(=O)C2CCC(=O)N(Cc3ccc(Cl)cc3)C2)n1 (stereo not drawn) | 0 | -3 | 0 | 0
Cc1sc(NC(=O)CSc2n[nH]c(N)n2)c(C#N)c1C | -2 | 1 | . | 40*
COCc1nnc(NS(=O)(=O)c2ccc(OC)cc2)s1 | 5 | -3 | . | 0
CC1(C)Cc2c(sc(NC(=O)c3ccco3)c2C(=O)O)CO1 | -2 | . | -11 | 37*
CNc1cnn(-c2ccccc2)c(=O)c1Cl | 1 | -6 | -1 | .
CC1CCc2c(sc3ncn(CC(=O)N=Nc4c(O)[nH]c5ccccc45)c(=O)c23)C1 (stereo not drawn) | 54* | 0 | -7 | 2
O=[N+]([O-])c1cc2ccccc2c(O)c1O | 48 | 46 | . | 41*
C/C=C\C=C/C(=O)Nc1cccc(C2=NOC3(C2)C[C@@H](C(N)=O)N(C(=O)/C=C/C=C\C)C3)c1 (stereo partly drawn) | 64* | . | . | .
CCOc1cccc(/C=C(/C#N)c2nc3ccccc3[nH]2)c1OCC(=O)O | 1 | 1 | 8 | 45*
Cc1ccc(C(=O)NCc2ccco2)o1 | 17 | 9 | 6 | 11
Cc1c(C=O)c(Cl)n(C)c(=O)c1C#N | -9 | . | 1 | 51*
CCCC#Cc1ccc2c(c1)O[C@H](CN(C)C(=O)C1CC1)[C@@H](C)CN([C@@H](C)CO)S2(=O)=O | . | . | . | 0
O=C(Nc1ccc(-n2nncc2-c2ccco2)cc1)c1cc2ccccc2oc1=O | 112* | . | 17 | .
CCNC(=O)C[C@H]1CC[C@H]2[C@@H](COc3ccc(NC(=O)Nc4cccc(C#N)c4)cc3C(=O)N2C)O1 | . | . | . | 3
